# CHOP inh – inhibitors of CHOP induction in ER stress response | CHO-K1 CHOP-promoter luciferase, tunicamycin-induced, 15-18 h | AID 2732 | inhibition, % at 10 µM | actives 3.8% (n = 220,000);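 active = compounds that reduced the stress-induced luciferase reporter signal by more than about 70% of percent inhibition, limit read from the data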;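 note: 0% = tunicamycin plus vehicle and 100% = wells without tunicamycin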
# WT yeast gro inh – growth inhibition of WT yeast, mitochondrial fusion screen; mitochondrial fusion phenotypic screen, WT strain; inhibition, % at 10 µM; actives 2.1% (n = 190,000); AID 1362; in the data active = inhibition above about 58%; tested in S. cerevisiae
# MPTP inh – blocks calcium-induced mitochondrial swelling; isolated mouse mitochondria, Ca2+ swelling absorbance, 30 min; inhibition, % at 10 µM; actives 1.4% (n = 360,000);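 active = inhibition of 50% or more, scaled per plate between neutral and stimulator controls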;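 note: 0% = DMSO wells given calcium and 100% = 1 mM EGTA wells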
# TbMetRS inhib – Trypanosoma brucei MetRS inhibition | actives 0.4% (n = 360,000) | purified T. brucei MetRS, ATP depletion, Kinase-Glo luminescence | inhibition, % at 11.9 µM;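 active = inhibition above a per-plate cutoff of the control wells' mean inhibition plus 3 SD, cut at about 5.5% in these data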;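 note: 0% = DMSO wells median and 100% = median of wells with control inhibitor compound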
#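 assay system = parasite MetRS enzyme | timing = 15 min preincubation, 2 h reaction, all 25 °C | evaluation = percent inhibition relative to median high and low control wells | medium = HEPES buffer containing pyrophosphatase, BSA, spermine, DTT | compound = single dose, 11.9 µM final nominal, 0.9% final DMSO | detection = Kinase-Glo luminescence, ATP depletion format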
# EBV gp42 block – EBV gp42 inhibition; Q1HVG2; Fluorescence polarization binding assay, mP read-out; inhibition, % (tested at 21.74 µM); actives 0.42% (n = 220,000); in the data active = inhibition above about 50%
# Target sequence (Q1HVG2 whole entry, looked up): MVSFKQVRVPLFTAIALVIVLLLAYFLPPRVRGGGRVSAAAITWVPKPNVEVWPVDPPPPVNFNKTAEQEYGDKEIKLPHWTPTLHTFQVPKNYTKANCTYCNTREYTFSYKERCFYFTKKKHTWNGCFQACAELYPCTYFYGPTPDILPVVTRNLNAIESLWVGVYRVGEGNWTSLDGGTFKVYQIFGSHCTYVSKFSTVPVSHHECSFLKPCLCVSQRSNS
# NR3A LBD binder – modulators (binders) of human NR3A ligand-binding domain; NR3A LBD differential scanning fluorimetry, Tm shift; 0% = protein alone, 100% = glycine-bound protein; Tm shift relative to glycine control, % at 25 µM; actives 2.5% (n = 340,000);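 active = melting temperature shift of at least 10% of the positive control shift, at one fixed dose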
# MPTP counter – membrane potential counter-screen of mitochondrial pore inhibitors; shares compounds with MPTP inh; isolated mitochondria, Rhodamine 123 fluorescence; inhibition, % at 10 µM; actives 78% (n = 5,000); AID 624504; in the data active = inhibition above about 22%;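 note: 0% = DMSO vehicle and 100% = positive control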
# MPTP abs DR – dose response confirmation of mitochondrial permeability transition pore inhibitors; actives 58% (n = 780); shares compounds with MPTP inh; IC50, µM; isolated mitochondria swelling, absorbance; in the data active = IC50 below about 20 µM
# MPTP cs DR – MPTP inhibitor counter-screen activity, dose response; shares compounds with MPTP inh; isolated mitochondria counterscreen, fluorescence read-out; IC50, µM; actives 49% (n = 780); in the data active = IC50 below about 80 µM
# Starred values were filed as active, the others as inactive; i = inactive; · = no result given. This is a sample that favours compounds with a hit; in the whole collection about 6.4% have one here.
SMILES,CHOP inh,WT yeast gro inh,MPTP inh,TbMetRS inhib,EBV gp42 block,NR3A LBD binder,MPTP counter,others
Cc1nc(C(C)NC(=O)c2ccc(OC3CCN(Cc4ccccn4)CC3)cc2)c(C)s1 (stereo not drawn),·,·,-2.2,-0.2,·,-1.5,·,
COc1ccc(NC(=O)Cc2cccc(F)c2)cc1S(=O)(=O)Nc1ccccc1Cl,-3.6,·,52.0*,3.7,-1.1,-5.5,69.8*,
O=C(NCCNCc1cccc(Cl)c1)c1ccco1,·,·,-0.8,-0.1,·,-8.1,·,
Cc1cc(N2CCN(S(=O)(=O)c3ccc(Cl)cc3)CC2)c2ccccc2n1,68.4,10.5,7.2,-0.5,-10.1,·,·,
Nn1c(SCc2ccccc2)nc2ccccc21,·,·,-2.3,-0.8,·,0.2,·,
CCC(C)NC(=O)c1cc2c(=O)n3ccccc3nc2s1 (stereo not drawn),·,·,0.2,0.9,·,-0.3,·,
CC(=O)Nc1nc(-c2ccc(Cl)cc2)ns1,-8.0,29.5,87.8*,-0.5,-23.5,-6.1,60.4*,
COc1ccc(NC(=S)Nc2ccc3snnc3c2)cc1,-14.7,-2.2,73.3*,-1.0,2.4,28.4*,78.5*,
Cc1nc2ccc(NC(=O)c3ccc(Cl)c([N+](=O)[O-])c3)cc2s1,17.4,0.0,38.2,0.5,-5.5,-6.1,·,
O=C(N/N=C/c1cccc(O)c1)c1csc2ccccc12,-4.7,0.1,108.5*,-0.1,11.2,22.3*,2.1,MPTP abs DR=1.07*;MPTP cs DR=>80
Cc1ccc(NC(=O)c2ccccc2NS(=O)(=O)c2ccc(Cl)s2)cc1S(=O)(=O)N1CCOCC1,15.5,6.9,98.9*,0.1,-7.8,24.3*,77.2*,
Cc1cc(C)cc(NC(=O)Nc2ccccc2N2CCCCC2)c1,29.8,·,62.9*,-0.5,-9.9,1.7,61.2*,
COc1ccc(CNc2nc(S(=O)(=O)c3ccccc3)c(Cl)s2)cc1OC,27.1,-1.2,81.8*,0.3,-11.4,-18.9,64.0*,
COc1ccc2nc(NC(=O)c3cnccn3)sc2c1,-17.4,35.7,-0.9,-0.5,-20.6,-23.4,·,
O=C(O)/C=C\C(=O)Nc1ccc(N2CCN(c3ccc(F)cc3)CC2)cc1,0.4,-3.3,0.1,0.1,0.4,-2.3,·,
c1ccc(-c2csc3ncnc(NCC4COc5ccccc5O4)c23)cc1 (stereo not drawn),93.1*,72.2*,97.0*,-0.4,-11.4,-1.1,85.0*,
CC(NC(=S)Nc1ccc(OC(F)F)c(Cl)c1)C(C)(C)C (stereo not drawn),69.5,47.5,92.9*,3.2,1.5,6.4,95.3*,
O=c1/c(=C/c2ccc(O)c([N+](=O)[O-])c2)sc2nc3ccccc3n12,-15.3,10.9,66.5*,0.6,7.9,8.8,29.8*,
CCc1ccc(C2C(C#N)=C(N)SC(N)=C2C#N)s1,10.5,-2.2,77.4*,-0.6,-43.4,-3.2,56.0*,
C/C(=N\NC(=O)c1ccc(-c2ccccc2)cc1)C1C(=O)c2ccccc2C1=O,29.8,8.5,76.2*,0.4,-27.0,6.5,43.0*,
COc1ccc(F)cc1-c1cc(C(=O)NCc2ccc(C(F)(F)F)cc2)[nH]n1,·,·,-0.3,0.2,·,·,·,
O=C(Nc1cccc(Cl)c1)ON=C1c2ccccc2-c2ccccc21,8.9,24.4,86.2*,-0.4,-20.9,5.0,86.7*,
COc1ccc(C)cc1S(=O)(=O)n1cnc(C)c1,·,·,1.0,-0.7,·,-1.0,·,
Cc1ccc(F)cc1-c1cc(C(=O)NCc2cc(C(F)(F)F)cc(C(F)(F)F)c2)[nH]n1,·,·,69.0*,-0.3,·,·,101.0*,
S=C(NCCSCc1c(Cl)cccc1Cl)Nc1ccccc1,32.3,81.6*,79.3*,-0.5,-11.2,9.6,86.2*,
SMILES,CHOP inh,WT yeast gro inh,MPTP inh,TbMetRS inhib,EBV gp42 block,NR3A LBD binder,MPTP counter,others
Cc1ccc(S(=O)(=O)Nc2ccc3c(c2)C(=O)c2ccccc2-3)cc1,·,·,1.0,0.4,·,·,·,
O=C(Nc1cc(S(=O)(=O)Nc2ccccc2Cl)ccc1O)c1sc2cc(Cl)ccc2c1Cl,6.8,-2.2,94.2*,-0.2,-5.6,149.9*,3.3,
COC(=O)c1ccc(NC(=S)NCCC2=CCCCC2)cc1,7.9,10.3,89.2*,-0.9,-3.1,6.5,86.5*,
O=C1CN(C(=O)c2cc3ccccc3oc2=O)C(c2ccc(F)cc2)c2cc(F)ccc2N1 (stereo not drawn),-14.4,-16.9,-2.1,-0.5,-12.9,0.4,·,
Cc1ccc(CNC(=O)c2cc(-c3cc(C)cc(C)c3O)n[nH]2)cc1,9.1,·,88.0*,-0.1,-4.6,11.5*,72.8*,
O=S(=O)(Nc1nc2ccccc2nc1Nc1ccc2c(c1)OCO2)c1ccc(F)cc1,22.3,8.3,51.4*,-1.1,15.2,-7.2,3.8,MPTP abs DR=4.11*;MPTP cs DR=<2.5*
COc1ccc2nc3cc(Cl)ccc3c(Nc3cc(CN4CCCC4)c(O)c(CN4CCCC4)c3)c2n1,·,·,72.5*,0.2,·,·,-25.6,
CC(OC(=O)CN(C)S(=O)(=O)c1ccc(Cl)cc1)C(=O)Nc1ncc(Cl)cc1Cl (stereo not drawn),-11.2,-19.6,-3.2,-0.7,-4.2,0.1,·,
Cc1c(Cl)cccc1-n1c(-c2cccnc2)n[nH]c1=S,4.2,2.8,0.7,-0.7,-7.0,0.3,·,
CCOC(=O)c1cc2c(ccn2C)n1CC(=O)N(Cc1ccccc1)c1ccccc1,52.0,38.4,2.4,-1.0,7.5,9.9,·,
CCN(CCC(=O)Nc1ccc(Br)c(C)c1)Cc1ccccc1,15.3,11.1,79.9*,0.0,-10.4,0.5,5.4,MPTP abs DR=i;MPTP cs DR=27.6*
NC1=NC(=O)C2(COC(c3cccnc3)OC2)S1 (stereo not drawn),-24.6,7.1,-0.3,-1.0,-12.6,-0.6,·,
CCC(CO)n1c(SCc2cc(=O)oc3cc(C)ccc23)nc2ccccc2c1=O (stereo not drawn),37.3,-10.6,2.1,-1.4,0.0,-26.7,·,
O=C(NNC1=C(C(=O)C(F)(F)F)CCC1)c1cccc(O)c1,32.1,8.5,0.0,0.4,-15.6,-27.5,·,
CCC(=O)Nc1ccc(F)c(Cl)c1,45.8,-8.3,-1.8,0.0,-7.2,5.0,·,
C=CCn1c(=O)c(C(=O)Nc2ccccc2C)c(O)c2ccccc21,·,·,5.4,-1.6,·,-1.0,·,
O=C(O)c1ccc(/C=N\Nc2ccc(S(=O)(=O)N3CCOCC3)cc2[N+](=O)[O-])cc1,7.8,·,0.6,0.7,6.6,0.5,·,
